According to paper PMC9122571 (RSC Advances, 2020):

What was measured:
A549 cells [1] = test: In vitro cytotoxicity, MTT assay; type: cell-based, human; conditions: 48 h
In short: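 A549 cells (DMEM, 10% FBS, penicillin/streptomycin, 37 °C, 5% CO2) seeded at 5 × 10³ per well and left overnight. Exposed 48 h to test compound at 6.25–200 μM. MTT (0.5 mg mL−1 in DMEM) added for 4 h; formazan dissolved in DMSO; A490 read. Viability taken as % of (ODtest − ODblank)/(ODcontrol − ODblank); means ± SD.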

[2] = DPPH radical scavenging assay
In short: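 Test compound dissolved in DMSO and diluted in ethanol; a series of concentrations mixed with 2 mL DPPH solution (3.94 mg per 100 mL anhydrous ethanol). Kept 30 min at room temperature in the dark, then A519 read. Scavenging calculated as % of (Acontrol − Asample)/Acontrol. Vitamin C served as reference.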

A549 cells [3] = test: Cell viability after H2O2 induced oxidative stress; type: cell-based, human; conditions: A549, 24 h pretreatment at 3.125–100 μM, then 800 μM H2O2 for 4 h
In short: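 A549 cells in DMEM with 10% FBS and penicillin/streptomycin at 37 °C, 5% CO2, pretreated with test compound for 24 h, then given 800 μM H2O2 for 4 h. Untreated and H2O2-only groups run alongside. Viability by MTT (0.5 mg mL−1, 4 h, DMSO solubilisation, A490) as % of (ODtest − ODblank)/(ODcontrol − ODblank). n = 4; ANOVA with LSD post hoc test.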

Compound | viability of A549 cells (A549 cells [1]; concentration ≤200 μM) | free radical scavenging effect compared with vitamin C [2] | further results
CC(=O)Oc1ccc(/C=C\C(=O)Nc2ccc(S(=O)(=O)Nc3ncccn3)cc2)cc1OC(C)=O [ACASDZ, (Z)-4-(3-Oxo-3-(4-(N-pyrimidin-2ylsulfamoyl)phenylamino)prop-1-enyl)-1,2-phenylene diacetate] | not significantly decreased |  | 
COc1cnc(NS(=O)(=O)c2ccc(NC(=O)/C=C\c3ccc(OC(C)=O)c(OC(C)=O)c3)cc2)nc1 [ACASMD, (Z)-4-(3-(4-(N-(5-Methoxypyrimidin-2yl)sulfamoyl)phenylamino)-3-oxoprop-1-enyl)-1,2-phenylene diacetate] | not significantly decreased |  | 
CC(=O)Oc1ccc(/C=C\C(=O)Nc2ccc(S(N)(=O)=O)cc2)cc1OC(C)=O [ACASN, (Z)-4-(3-Oxo-3-(4-sulfamoylphenylamino)prop-1-enyl)-1,2-phenylene diacetate] | not significantly decreased |  | 
O=C(/C=C\c1ccc(O)c(O)c1)Nc1ccc(S(=O)(=O)Nc2ncccn2)cc1 [CASDZ, (Z)-3-(3,4-Dihydroxyphenyl)-N-(4-(N-pyrimidin-2-ylsulfamoyl)phenyl)acrylamide] | not significantly decreased | higher | growth of A549 cells (A549 cells [1]; concentration of 200 μM): significantly inhibits
COc1cnc(NS(=O)(=O)c2ccc(NC(=O)/C=C\c3ccc(O)c(O)c3)cc2)nc1 [CASMD, (Z)-3-(3,4-Dihydroxyphenyl)-N-(4-(N-(5-methoxypyrimidin-2-yl)sulfamoyl)phenyl)acrylamide] | not significantly decreased | higher | viability of A549 cells (A549 cells [1]; concentration ≤100 μM): not significantly decreased
NS(=O)(=O)c1ccc(NC(=O)/C=C\c2ccc(O)c(O)c2)cc1 [CASN, (Z)-3-(3,4-Dihydroxyphenyl)-N-(4-sulfamoylphenyl)acrylamide] | not significantly decreased | higher | 
O=C(O)/C=C/c1ccc(O)c(O)c1 [Caffeic acid] |  |  | prevention of 800 μM H2O2 induced decrease in cell viability (A549 cells [3]): could not prevent
O=C1O[C@H]([C@@H](O)CO)C(O)=C1O [Vitamin C] |  |  | prevention of 800 μM H2O2 induced decrease in cell viability (A549 cells [3]): could not prevent
